Values belong to the compound of their own block, whether it stands above or below them. Residues, ends and D or L forms follow the SMILES beside them.
How the values were obtained:
[1] = molecular target: T1, Gastrin/cholecystokinin type B receptor (Rattus norvegicus, UniProt P30553); assay: Binding affinity by competitive inhibition of the radioligand [3H]pCCK-8 at Cholecystokinin type B receptor from rat cerebral cortex membrane; assay type: tissue-based
T1 sequence (P30553 whole entry): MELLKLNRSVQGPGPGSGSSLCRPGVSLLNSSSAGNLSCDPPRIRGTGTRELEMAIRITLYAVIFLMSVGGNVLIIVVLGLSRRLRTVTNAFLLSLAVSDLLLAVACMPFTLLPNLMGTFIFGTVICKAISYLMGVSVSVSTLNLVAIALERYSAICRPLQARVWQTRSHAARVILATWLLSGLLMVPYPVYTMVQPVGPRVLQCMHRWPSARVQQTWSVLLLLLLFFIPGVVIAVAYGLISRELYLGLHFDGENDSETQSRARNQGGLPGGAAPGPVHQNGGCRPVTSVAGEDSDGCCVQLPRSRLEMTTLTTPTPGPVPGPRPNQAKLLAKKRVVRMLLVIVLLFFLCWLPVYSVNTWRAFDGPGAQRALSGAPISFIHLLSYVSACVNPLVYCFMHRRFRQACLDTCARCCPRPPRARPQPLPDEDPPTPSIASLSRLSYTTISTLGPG

[2] = molecular target: T2, Cholecystokinin receptor type A (Rattus norvegicus, UniProt P30551); assay: Binding affinity by competitive inhibition of the radioligand [3H]pCCK-8 at Cholecystokinin type A receptor from rat pancreas
T2 sequence (P30551 whole entry): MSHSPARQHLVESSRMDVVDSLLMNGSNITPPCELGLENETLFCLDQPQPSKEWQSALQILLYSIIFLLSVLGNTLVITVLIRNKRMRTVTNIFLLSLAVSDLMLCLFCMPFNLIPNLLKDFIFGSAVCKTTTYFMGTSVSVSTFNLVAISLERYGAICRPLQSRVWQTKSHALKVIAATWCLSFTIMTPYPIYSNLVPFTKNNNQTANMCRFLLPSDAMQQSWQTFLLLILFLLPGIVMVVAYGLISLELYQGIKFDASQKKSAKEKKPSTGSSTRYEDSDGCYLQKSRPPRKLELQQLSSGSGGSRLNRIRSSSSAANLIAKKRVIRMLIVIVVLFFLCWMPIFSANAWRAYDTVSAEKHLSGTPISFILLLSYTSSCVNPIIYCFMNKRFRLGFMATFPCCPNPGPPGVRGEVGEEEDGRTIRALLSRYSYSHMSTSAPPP
In short: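 Rat pancreas homogenized in Pipes HCl pH 6.5 with 30 mM MgCl2, centrifuged twice at 50000g, 4 °C. Membranes (0.2 mg protein/tube) incubated with 0.5 nM [3H]pCCK-8 plus bacitracin and soybean trypsin inhibitor (0.2 mg/mL each) for 120 min at 25 °C. Ki from displacement curves by Cheng–Prusoff. Seven concentrations in triplicate, at least three experiments.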

[3] = test system: Rattus norvegicus; assay: Compound (CCK1 antagonist) was administered intraperitoneally for the effect of increase in plasma amylase activity induced by caerulein in rat at the dose of 1 mg/kg; assay type: functional; settings: route intraperitoneal
In short: (§1)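 Male Wistar rats (190–210 g), fasted 24 h, given four sc caerulein injections (10 µg/kg) at hourly intervals. Antagonist given ip (0.25 mL/100 g; 0.1 or 1 mg/kg) 30 min before the first caerulein dose. Blood taken 3 h after the last injection. Plasma amylase and lipase measured by commercial kits, in IU/mL. Statistics by ANOVA with Scheffé's test against caerulein alone.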

[4] = test system: Rattus norvegicus; assay: Compound (CCK1 antagonist) was administered intraperitoneally for the effect of increase in plasma amylase activity induced by caerulein in rat at the dose of 0.1 mg/kg; assay type: functional; settings: route intraperitoneal; in short: as §1
[5] = test system: Rattus norvegicus; assay: Compound (CCK1 antagonist) was administered intraperitoneally for the effect of increase in plasma lipase activity induced by caerulein in rat at the dose of 0.1 mg/kg; assay type: functional; settings: route intraperitoneal; in short: as §1
[6] = test system: Rattus norvegicus; assay: Compound (CCK1 antagonist) was administered orally for the effect of increase in plasma lipase activity induced by caerulein in rat at the dose of 1 mg/kg; assay type: functional; settings: route oral
In short: (§2)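 Caerulein pancreatitis in fasted (24 h) male Wistar rats (190–210 g): four hourly sc injections of 10 µg/kg. Antagonist dosed orally (0.25 mL/100 g; 0.1 or 1 mg/kg) 60 min before the first caerulein injection. Plasma drawn 3 h after the final injection. Amylase and lipase activities read with commercial kits, in IU/mL. Comparisons by ANOVA plus Scheffé's test against caerulein.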

[7] = test system: Rattus norvegicus; assay: Compound (CCK1 antagonist) was administered orally for the effect of increase in plasma amylase activity induced by caerulein in rat at the dose of 0.1 mg/kg; assay type: functional; settings: route oral; in short: as §2
[8] = test system: Rattus norvegicus; assay: Compound (CCK1 antagonist) was administered orally for the effect of increase in plasma amylase activity induced by caerulein in rat at the dose of 1 mg/kg; assay type: functional; settings: route oral; in short: as §2
[9] = test system: Rattus norvegicus; assay: Compound (CCK1 antagonist) was administered intraperitoneally for the effect of increase in plasma lipase activity induced by caerulein in rat at the dose of 1 mg/kg; assay type: functional; settings: route intraperitoneal; in short: as §1
[10] = test system: Rattus norvegicus; assay: Compound (CCK1 antagonist) was administered orally for the effect of increase in plasma lipase activity induced by caerulein in rat at the dose of 0.1 mg/kg; assay type: functional; settings: route oral; in short: as §2
[11] = test system: Rattus norvegicus; assay: Compound (CCK1 antagonist) was administered intraperitoneally for the effect of increase in plasma amylase activity induced by caerulein in rat; assay type: functional; in short: as §1
[12] = test system: Rattus norvegicus; assay: Compound (CCK1 antagonist) was administered orally for the effect of increase in plasma amylase activity induced by caerulein in rat.; assay type: functional; in short: as §2
[13] = test system: Rattus norvegicus; assay: Compound (CCK1 antagonist) was administered orally for the effect of increase in plasma lipase activity induced by caerulein in rat; assay type: functional; in short: as §2
[14] = test system: Rattus norvegicus; assay: Compound (CCK1 antagonist) was administered intraperitoneally for the effect of increase in plasma lipase activity induced by caerulein in rat

IC50 [1]: > 10 µM
IC50 [2]: > 1000 nM
SMILES: N#C[C@@H](N[C@@H]1CCCN2C(=O)N(Cc3ccccc3)C(=O)C[C@H]12)[C@H](Cc1c[nH]c2ccccc12)NC(=O)OCc1ccccc1

IC50 [1]: > 10 µM
IC50 [2]: > 1000 nM
SMILES: N[C@@H](Cc1c[nH]c2ccccc12)C(=O)N[C@@H]1CCCN2C(=O)N(Cc3ccccc3)C(=O)C[C@H]12

IC50 [1]: 4.39 µM
IC50 [2]: 486 nM
SMILES: O=C(N[C@H]1CCCN2C(=O)N(Cc3ccccc3)C(=O)C[C@@H]12)[C@H](Cc1c[nH]c2ccccc12)NC(=O)C12CC3CC(CC(C3)C1)C2

IC50 [1]: > 10 µM
IC50 [2]: > 1000 nM
SMILES: CC(C)(C)OC(=O)N1Cc2[nH]c3ccccc3c2CC1C(=O)N[C@H]1CCCN2C(=O)N(Cc3ccccc3)C(=O)C[C@@H]12 (some centres undefined)

IC50 [1]: > 10 µM
IC50 [2]: > 1000 nM
SMILES: O=C(N[C@@H]1CCCN2C(=O)N(Cc3ccccc3)C(=O)C[C@@H]12)c1cc2ccccc2[nH]1.O=C(N[C@H]1CCCN2C(=O)N(Cc3ccccc3)C(=O)C[C@H]12)c1cc2ccccc2[nH]1

IC50 [1]: > 10 µM
SMILES: CC(C)(C)OC(=O)N[C@](C)(Cc1c[nH]c2ccccc12)C(=O)N[C@@H]1CCCN2C(=O)N(Cc3ccccc3)C(=O)C[C@@H]12.CC(C)(C)OC(=O)N[C@](C)(Cc1c[nH]c2ccccc12)C(=O)N[C@H]1CCCN2C(=O)N(Cc3ccccc3)C(=O)C[C@H]12

IC50 [1]: > 10 µM
IC50 [2]: > 1000 nM
SMILES: N#C[C@H](N[C@@H]1CCCN2C(=O)N(Cc3ccccc3)C(=O)C[C@H]12)[C@H](Cc1c[nH]c2ccccc12)NC(=O)OCc1ccccc1

IC50 [1]: > 10 µM
IC50 [2]: 42.4 nM
SMILES: CC(C)(C)OC(=O)N[C@@](C)(Cc1c[nH]c2ccccc12)C(=O)N[C@@H]1CCCN2C(=O)N(Cc3ccccc3)C(=O)C[C@@H]12.CC(C)(C)OC(=O)N[C@@](C)(Cc1c[nH]c2ccccc12)C(=O)N[C@H]1CCCN2C(=O)N(Cc3ccccc3)C(=O)C[C@H]12 (single isomer, unassigned)

IC50 [1]: 3.43 µM
IC50 [2]: 340 nM
SMILES: O=C(N[C@@H](Cc1c[nH]c2ccccc12)C(=O)N[C@H]1CCCN2C(=O)N(Cc3ccccc3)C(=O)CC12)OC1C2CC3CC(C2)CC1C3 (single isomer, unassigned)

IC50 [1]: > 10 µM
IC50 [2]: 0.91 nM
SMILES: CC(C)(C)NC(=O)N[C@@H](Cc1c[nH]c2ccccc12)C(=O)N[C@@H]1CCCN2C(=O)N(Cc3ccccc3)C(=O)CC12 (single isomer, unassigned)
Increase in plasma amylase [3]: 5326 IU ml-1
Increase in plasma amylase [4]: 27103 IU ml-1
Increase in plasma lipase [5]: 1667 IU ml-1
Increase in plasma lipase [6]: 1062 IU ml-1
Increase in plasma amylase [7]: 28939 IU ml-1
Increase in plasma amylase [8]: 19967 IU ml-1
Increase in plasma lipase [9]: 36 IU ml-1
Increase in plasma lipase [10]: 2200 IU ml-1

IC50 [1]: > 10 µM
IC50 [2]: 4.43 nM
SMILES: CC(C)(C)CC(=O)N[C@@H](Cc1c[nH]c2ccccc12)C(=O)N[C@@H]1CCCN2C(=O)N(Cc3ccccc3)C(=O)CC12 (single isomer, unassigned)
Increase in plasma amylase [3]: 28015 IU ml-1
Increase in plasma amylase [4]: 61102 IU ml-1
Increase in plasma lipase [5]: 2956 IU ml-1
Increase in plasma lipase [6]: 3375 IU ml-1
Increase in plasma amylase [7]: 51420 IU ml-1
Increase in plasma amylase [8]: 46591 IU ml-1
Increase in plasma lipase [9]: 1140 IU ml-1
Increase in plasma lipase [10]: 3089 IU ml-1

Second part, the compound before the results:

SMILES: N[C@@H](Cc1c[nH]c2ccccc12)C(=O)N[C@H]1CCCN2C(=O)N(Cc3ccccc3)C(=O)C[C@@H]12
IC50 [1]: > 10 µM
IC50 [2]: > 1000 nM

SMILES: O=C(Cc1c[nH]c2ccccc12)N[C@H]1CCCN2C(=O)N(Cc3ccccc3)C(=O)C[C@@H]12.O=C(N[C@@H]1CCCN2C(=O)N(Cc3ccccc3)C(=O)C[C@H]12)c1c[nH]c2ccccc12
IC50 [1]: > 10 µM
IC50 [2]: > 1000 nM

SMILES: CC(C)(C)OC(=O)N[C@@H](Cc1c[nH]c2ccccc12)C(=O)N[C@H]1CCCN2C(=O)N(Cc3ccccc3)C(=O)C[C@@H]12
IC50 [1]: 6.15 µM
IC50 [2]: 22.7 nM

SMILES: CC(C)(C)OC(=O)N[C@@H](Cc1ccccc1)C(=O)N[C@@H]1CCCN2C(=O)N(Cc3ccccc3)C(=O)C[C@H]12
IC50 [1]: > 10 µM
IC50 [2]: 65.7 nM

SMILES: CC(C)(C)OC(=O)N1Cc2[nH]c3ccccc3c2CC1C(=O)N[C@@H]1CCCN2C(=O)N(Cc3ccccc3)C(=O)C[C@H]12 (some centres undefined)
IC50 [1]: > 10 µM

SMILES: CC(C)(C)OC(=O)N[C@H](CN[C@@H]1CCCN2C(=O)N(Cc3ccccc3)C(=O)C[C@H]12)Cc1c[nH]c2ccccc12
IC50 [1]: > 10 µM
IC50 [2]: > 1000 nM

SMILES: CC(C)(C)OC(=O)N[C@@H](Cc1c[nH]c2ccccc12)[C@H](C#N)N[C@@H]1CCCN2C(=O)N(Cc3ccccc3)C(=O)CC12 (single isomer, unassigned)
IC50 [1]: > 10 µM
IC50 [2]: 7.69 nM

SMILES: CC(C)(C)OC(=O)N[C@@H](Cc1c[nH]c2ccccc12)[C@@H](C#N)N[C@@H]1CCCN2C(=O)N(Cc3ccccc3)C(=O)CC12 (single isomer, unassigned)
IC50 [1]: > 10 µM
IC50 [2]: 32.6 nM

SMILES: CC(C)(C)OC(=O)N[C@@H](Cc1c[nH]c2ccccc12)C(=O)N[C@@H]1CCCN2C(=O)N(Cc3ccccc3)C(=O)CC12 (single isomer, unassigned) [IQM-95333]
Increase in plasma amylase [3]: 2721 IU ml-1
Increase in plasma amylase [4]: 35985 IU ml-1
IC50 [1]: > 10 µM
Increase in plasma lipase [5]: 1943 IU ml-1
Increase in plasma lipase [6]: 1948 IU ml-1
Increase in plasma amylase [7]: 37753 IU ml-1
IC50 [2]: 1.59 nM
Increase in plasma amylase [8]: 31205 IU ml-1
Increase in plasma lipase [9]: 112 IU ml-1
Increase in plasma lipase [10]: 2837 IU ml-1

SMILES: CSCC[C@H](NC(=O)[C@H](Cc1c[nH]c2ccccc12)NC(=O)CNC(=O)[C@@H](NC(=O)[C@H](Cc1ccc(OS(=O)(=O)O)cc1)NC(=O)[C@H](CC(=O)O)NC(=O)[C@H](CCC(N)=O)NC(=O)[C@@H]1CCC(=O)N1)[C@@H](C)O)C(=O)N[C@@H](CC(=O)O)C(=O)N[C@@H](Cc1ccccc1)C(N)=O [CAERULIN] (HELM PEPTIDE1{[Glp].Q.D.[O=C([C@H](Cc1ccc(OS(=O)(=O)O)cc1)N[*:1])[*:2]].T.G.W.M.D.F.[am]}$$$$V2.0)
Increase in plasma amylase [11]: 52101 IU ml-1
Increase in plasma amylase [12]: 39293 IU ml-1
Increase in plasma lipase [13]: 2801 IU ml-1
Increase in plasma lipase [14]: 3100 IU ml-1

SMILES: CN1C(=O)[C@@H](NC(=O)c2cc3ccccc3[nH]2)N=C(c2ccccc2)c2ccccc21 [DEVAZEPIDE]
Increase in plasma amylase [3]: 3650 IU ml-1
Increase in plasma amylase [4]: 8793 IU ml-1
Increase in plasma lipase [5]: 125 IU ml-1
Increase in plasma lipase [6]: 57 IU ml-1
Increase in plasma amylase [7]: 7733 IU ml-1
Increase in plasma amylase [8]: 4578 IU ml-1
Increase in plasma lipase [9]: 26 IU ml-1
Increase in plasma lipase [10]: 871 IU ml-1
